Reference: ChEMBL document CHEMBL3351736, “A promising camptothecin derivative: Semisynthesis, antitumor activity and intestinal permeability” (Eur J Med Chem, 2014)
Activity calls are given as the source filed them. The calls are words filed in the database; no cut-off is given here.

Experiments:
HeLa [1] = assay: Cytotoxicity against human HeLa cells after 24 hrs by MTT assay; assay type: functional, cell-based
Procedure, shortened: (§1)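 Cells seeded at 25000 per well and held 24 h at 37 °C in 5% CO2. Medium was then renewed and compounds added at increasing concentrations (DMSO 0.1%, or water for topotecan) for 24 h. MTT solution (5 mg/mL) was added for 3 h at 37 °C, then absorbance read at 570 nm, corrected at 630 nm. IC50 in µM.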

[2] = Cytotoxicity against human Caco2 cells after 24 hrs by MTT assay; assay type: functional, cell-based; settings: Caco-2, 24 h
A-375 [3] = assay: Cytotoxicity against human A375 cells after 24 hrs by MTT assay; assay type: functional, cell-based; settings: A-375, 24 h; procedure, shortened: as §1
Jurkat = assay: Cytotoxicity against human Jurkat cells after 24 hrs by MTT assay; assay type: functional, cell-based; procedure, shortened: as §1
MDA-MB-231 [4] = assay: Cytotoxicity against human MDA-MB-231 cells after 24 hrs by MTT assay; assay type: functional, cell-based; settings: MDA-MB-231, 24 h; procedure, shortened: as §1
Caco-2 [5] = assay: Induction of apoptosis in human Caco2 cells assessed as vital cells at 0.05 uM after 24 hrs by Annexin V/propidium iodide staining-based flow cytometric analysis (reference value: 96.67 +/- 1.02%); assay type: functional
Caco-2 [6] = assay: Induction of apoptosis in human Caco2 cells assessed as vital cells at 0.5 uM after 24 hrs by Annexin V/propidium iodide staining-based flow cytometric analysis (reference value: 96.67 +/- 1.02%); assay type: functional
Caco-2 [7] = assay: Induction of apoptosis in human Caco2 cells assessed as vital cells at 0.05 uM after 48 hrs by Annexin V/propidium iodide staining-based flow cytometric analysis (reference value: 96.67 +/- 1.02%); assay type: functional
Caco-2 [8] = assay: Induction of apoptosis in human Caco2 cells assessed as vital cells at 0.5 uM after 48 hrs by Annexin V/propidium iodide staining-based flow cytometric analysis (reference value: 96.67 +/- 1.02%); assay type: functional
Caco-2 [9] = assay: Induction of apoptosis in human Caco2 cells assessed as early apoptotic cells at 0.05 uM after 24 hrs by Annexin V/propidium iodide staining-based flow cytometric analysis (reference value: 0.72 +/- 0.03%); assay type: functional
Caco-2 [10] = assay: Induction of apoptosis in human Caco2 cells assessed as early apoptotic cells at 0.5 uM after 24 hrs by Annexin V/propidium iodide staining-based flow cytometric analysis (reference value: 0.72 +/- 0.03%); assay type: functional
Caco-2 [11] = assay: Induction of apoptosis in human Caco2 cells assessed as early apoptotic cells at 0.05 uM after 48 hrs by Annexin V/propidium iodide staining-based flow cytometric analysis (reference value: 0.72 +/- 0.03%); assay type: functional
Caco-2 [12] = assay: Induction of apoptosis in human Caco2 cells assessed as early apoptotic cells at 0.5 uM after 48 hrs by Annexin V/propidium iodide staining-based flow cytometric analysis (reference value: 0.72 +/- 0.03%); assay type: functional
Caco-2 [13] = assay: Induction of apoptosis in human Caco2 cells assessed as late apoptotic cells at 0.05 uM after 24 hrs by Annexin V/propidium iodide staining-based flow cytometric analysis (reference value: 2.20 +/- 0.77%); assay type: functional
Caco-2 [14] = assay: Induction of apoptosis in human Caco2 cells assessed as late apoptotic cells at 0.5 uM after 24 hrs by Annexin V/propidium iodide staining-based flow cytometric analysis (reference value: 2.20 +/- 0.77%); assay type: functional
Caco-2 [15] = assay: Induction of apoptosis in human Caco2 cells assessed as late apoptotic cells at 0.05 uM after 48 hrs by Annexin V/propidium iodide staining-based flow cytometric analysis (reference value: 2.20 +/- 0.77%); assay type: functional
Caco-2 [16] = assay: Induction of apoptosis in human Caco2 cells assessed as late apoptotic cells at 0.5 uM after 48 hrs by Annexin V/propidium iodide staining-based flow cytometric analysis (reference value: 2.20 +/- 0.77%); assay type: functional
Caco-2 [17] = assay: Induction of apoptosis in human Caco2 cells assessed as necrotic cells at 0.05 uM after 24 hrs by Annexin V/propidium iodide staining-based flow cytometric analysis (reference value: 0.41 +/- 0.02%); assay type: functional
Caco-2 [18] = assay: Induction of apoptosis in human Caco2 cells assessed as necrotic cells at 0.5 uM after 24 hrs by Annexin V/propidium iodide staining-based flow cytometric analysis (reference value: 0.41 +/- 0.02%); assay type: functional
Caco-2 [19] = assay: Induction of apoptosis in human Caco2 cells assessed as necrotic cells at 0.05 uM after 48 hrs by Annexin V/propidium iodide staining-based flow cytometric analysis (reference value: 0.41 +/- 0.02%); assay type: functional
Caco-2 [20] = assay: Induction of apoptosis in human Caco2 cells assessed as necrotic cells at 0.5 uM after 48 hrs by Annexin V/propidium iodide staining-based flow cytometric analysis (reference value: 0.41 +/- 0.02%); assay type: functional
A-375 [21] = assay: Induction of apoptosis in human A375 cells assessed as inhibition of DNA synthesis at 0.8 to 1.6 uM after 24 hrs by BrdU staining-based ELISA; assay type: functional, cell-based
Procedure, shortened: (§2)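 BrdU colorimetric cell proliferation ELISA. Cells seeded at 25,000 per well, compounds added 24 h after seeding and incubated 24 h. Cells fixed and the immunoassay run per kit. Absorbance read at 370-492 nm over 3 intervals of 5 min; absorbance difference proportional to BrdU incorporation. Mean of three separate experiments in triplicate, compared with untreated control.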

HeLa [22] = assay: Induction of apoptosis in human HeLa cells assessed as inhibition of DNA synthesis at 0.8 to 1.6 uM after 24 hrs by BrdU staining-based ELISA; assay type: functional, cell-based; procedure, shortened: as §2
MDA-MB-231 [23] = assay: Induction of apoptosis in human MDA-MB-231 cells assessed as inhibition of DNA synthesis at 0.8 to 1.6 uM after 24 hrs by BrdU staining-based ELISA; assay type: functional, cell-based; procedure, shortened: as §2
A-375 [24] = assay: Induction of apoptosis in human A375 cells assessed as p53 phosphorylation at Ser15 by Western blotting analysis; assay type: functional, cell-based
Procedure, shortened: (§3)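 Cells treated 24 h. About 10^6 cells lysed on ice 15 min in Hepes pH 7.4/Triton X-100 buffer with phosphatase and protease inhibitors, then spun 13,000 × g. 30 µg protein run on 12% SDS-PAGE and blotted to nitrocellulose. Primary anti-phospho-p53 (Ser15) and anti-p53 at 1:1000 for 2 h at room temperature, then HRP secondary and ECL densitometry. Results referred to untreated control.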

HeLa [25] = assay: Induction of apoptosis in human HeLa cells assessed as p53 phosphorylation at Ser15 by Western blotting analysis; assay type: functional, cell-based; procedure, shortened: as §3
MDA-MB-231 [26] = assay: Induction of apoptosis in human MDA-MB-231 cells assessed as p53 phosphorylation at Ser15 by Western blotting analysis; assay type: functional, cell-based; procedure, shortened: as §3
[27] = Effective permeability from apical to basolateral side in human Caco2 cells at 50 uM after 15 to 90 mins by HPLC analysis; assay type: ADME, cell-based; settings: Caco-2, read-out: Peff
Procedure, shortened: (§4)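 Caco-2 monolayers grown 19-22 days on polycarbonate transwell inserts (4.2 cm², 0.4 µm pore) at 37 °C, 5% CO2; TEER checked before and after each run. Compound added to donor side at 37 °C, 50 rpm. Receiver sampled at 15, 30, 60 and 90 min; donor sampled at start and end. HPLC analysis. Sodium azide, when used, placed on both sides. Three independent experiments.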

[28] = Effective permeability from basolateral to apical side in human Caco2 cells at 50 uM after 15 to 90 mins by HPLC analysis; assay type: ADME, cell-based; settings: Caco-2, read-out: Peff; procedure, shortened: as §4
[29] = Effective permeability from apical to basolateral side in human Caco2 cells at 50 uM after 15 to 90 mins by HPLC analysis in presence of sodium azide; assay type: ADME, cell-based; settings: Caco-2, with sodium azide, read-out: Peff; procedure, shortened: as §4
[30] = Effective permeability from basolateral to apical side in human Caco2 cells at 50 uM after 15 to 90 mins by HPLC analysis in presence of sodium azide; assay type: ADME, cell-based; settings: Caco-2, with sodium azide, read-out: Peff; procedure, shortened: as §4
[31] = Permeability from apical to basolateral side in human Caco2 cells at 5 to 50 uM after 15 to 90 mins by HPLC analysis; assay type: ADME, cell-based; settings: caco-2, 50 µM; procedure, shortened: as §4
[32] = Permeability from basolateral to apical side in human Caco2 cells at 5 to 50 uM after 15 to 90 mins by HPLC analysis; assay type: ADME, cell-based; settings: caco-2, 50 µM; procedure, shortened: as §4
Homo sapiens = organism: Homo sapiens; assay: Activity at Pgp transporter (unknown origin)
[33] = Effective permeability in Wistar rat small intestine at 50 uM measured after 5 mins in every 5 min interval up to 30 mins; assay type: ADME, tissue-based; settings: not told, read-out: Peff
Procedure, shortened: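 In situ intestinal perfusion in male Wistar rats fasted 2 h with water allowed. Anaesthesia with diazepam (1.67 mg/kg), ketamine (50 mg/kg) and atropine (1 mg/kg); animals kept at 37 °C. Perfusate sampled every 5 min from 5 to 30 min; absorption rate constant and Peff derived.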

Small intestine = assay: Effective permeability in Wistar rat small intestine assessed as absorption rate coefficient at 50 uM measured after 5 mins in every 5 min interval up to 30 mins; assay type: ADME, tissue-based
Procedure, shortened: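 Male Wistar rats fasted 2 h with water available, then anaesthetised with diazepam (1.67 mg/kg), ketamine (50 mg/kg) and atropine (1 mg/kg) and kept at 37°C on a heated surface. In situ intestinal perfusion. Perfusate sampled from 5 min at 5 min intervals up to 30 min. Absorption rate constant (Ka) and Peff derived.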

A-375 [34] = assay: Induction of apoptosis in human A375 cells assessed as inhibition of DNA synthesis after 24 hrs by BrdU staining-based ELISA; assay type: functional, cell-based
Procedure, shortened: (§5)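 Cells seeded at 25,000/well; compounds added 24 h after seeding at a range of concentrations and incubated 24 h. Cells fixed, then colorimetric BrdU-incorporation ELISA. Absorbance read at 370-492 nm over 3 intervals of 5 min. Mean of three separate experiments with triplicate samples.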

HeLa [35] = assay: Induction of apoptosis in human HeLa cells assessed as inhibition of DNA synthesis after 24 hrs by BrdU staining-based ELISA; assay type: functional, cell-based; procedure, shortened: as §5
MDA-MB-231 [36] = assay: Induction of apoptosis in human MDA-MB-231 cells assessed as inhibition of DNA synthesis after 24 hrs by BrdU staining-based ELISA; assay type: functional, cell-based; procedure, shortened: as §5

Row | Compound | IC50 (HeLa [1]) [nM] | IC50 [2] [nM] | IC50 (A-375 [3]) [nM] | IC50 (Jurkat) [nM] | IC50 (MDA-MB-231 [4]) [nM] | Activity (Caco-2 [5]) [%] | Activity (Caco-2 [6]) [%] | Activity (Caco-2 [7]) [%] | Activity (Caco-2 [8]) [%] | Activity (Caco-2 [9]) [%] | Activity (Caco-2 [10]) [%] | Activity (A-375 [21]) | Activity (HeLa [22]) | Activity (MDA-MB-231 [23]) | Activity (A-375 [24]) | Activity (HeLa [25]) | Activity (MDA-MB-231 [26]) | Papp A→B at 50 µM [27] [×10⁻⁶ cm/s] | Papp at 5 min, 50 µM [33] [×10⁻⁶ cm/s] | Ka (Small intestine) [h⁻¹] | other results
1 | CC[C@@]1(O)C(=O)OCc2c1cc1n(c2=O)Cc2cc3c4c(ccc3nc2-1)OCOC4 | 345 | 104 | 186 | 124 | 476 | 61.56 | 47.78 | 57 | 37.04 | 11.8 | 8.16 | Active | Active | Active | Active | inactive | Active | 10 | 93.8 | 3.78 | Activity (Caco-2 [11]): 3.56%; Activity (Caco-2 [12]): 3.68%; Activity (Caco-2 [13]): 24.72%; Activity (Caco-2 [14]): 42.88%; Activity (Caco-2 [15]): 33.54%; Activity (Caco-2 [16]): 56.08%; Activity (Caco-2 [17]): 1.92%; Activity (Caco-2 [18]): 1.18%; Activity (Caco-2 [19]): 5.9%; Activity (Caco-2 [20]): 3.2%; Papp B→A at 50 µM [28]: 9.84 ×10⁻⁶ cm/s; Papp A→B at 50 µM [29]: 8.05 ×10⁻⁶ cm/s; Papp B→A at 50 µM [30]: 9.73 ×10⁻⁶ cm/s; permeability [31]: permeable; permeability [32]: permeable; Activity (Homo sapiens): inactive
2 | CC[C@@]1(O)C(=O)OCc2c1cc1n(c2=O)Cc2cc3ccccc3nc2-1 [CAMPTOTHECIN] | 420 | 131 | 187 | 110 | 342 | 83.26 | 81.62 | 51.12 | 36.98 | 15.22 | 1.64 | Active | Active | Active | Active | inactive | Active | 7.88 | 74.8 | 3.02 | Activity (Caco-2 [11]): 3.18%; Activity (Caco-2 [12]): 4.1%; Activity (Caco-2 [13]): 1.4%; Activity (Caco-2 [14]): 13.7%; Activity (Caco-2 [15]): 41.38%; Activity (Caco-2 [16]): 56.16%; Activity (Caco-2 [17]): 0.12%; Activity (Caco-2 [18]): 3.04%; Activity (Caco-2 [19]): 4.32%; Activity (Caco-2 [20]): 2.76%; permeability [31]: permeable; permeability [32]: permeable
3 | COCCc1ccc(OCC(O)CNC(C)C)cc1 (centres undefined) [METOPROLOL] | – | – | – | – | – | – | – | – | – | – | – | – | – | – | – | – | – | 23 | 55.3 | 2.3 | –
4 | CC[C@@]1(O)C(=O)OCc2c1cc1n(c2=O)Cc2cc3c([N+](=O)[O-])cccc3nc2-1 [RUBITECAN] | 343 | – | 138 | 128 | 479 | – | – | – | – | – | – | Active | Active | Active | Active | inactive | Active | – | – | – | inhibition (A-375 [34]): Dose-dependent effect; inhibition (HeLa [35]): Dose-dependent effect; inhibition (MDA-MB-231 [36]): Dose-dependent effect
